We go through 1 molecule from BindingDB's records for doi:10.1021/jm301749y (University of North Carolina at Chapel Hill, 2013).

The test addresses T1, C-C chemokine receptor type 4 (Homo sapiens, UniProt P51679).
T1 sequence (P51679 whole entry): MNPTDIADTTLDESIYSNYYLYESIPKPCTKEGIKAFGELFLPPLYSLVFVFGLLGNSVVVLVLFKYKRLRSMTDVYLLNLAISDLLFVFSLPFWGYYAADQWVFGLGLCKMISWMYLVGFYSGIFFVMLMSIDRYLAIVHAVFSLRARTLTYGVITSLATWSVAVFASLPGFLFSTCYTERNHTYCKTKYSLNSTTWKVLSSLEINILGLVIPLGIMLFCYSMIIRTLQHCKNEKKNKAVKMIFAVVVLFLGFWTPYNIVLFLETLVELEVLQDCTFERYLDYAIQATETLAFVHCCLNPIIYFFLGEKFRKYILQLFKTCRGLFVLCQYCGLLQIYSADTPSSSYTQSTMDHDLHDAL
Description: Inverse agonist activity at CCR4 in human HTLA cells assessed as depression of basal activity incubated for 20 mins by beta arrestin-recruitment mediated luciferase reporter gene assay in absence of CCL22. Put shortly: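 Transfected HTLA β-arrestin2-TEV/tTA-luciferase cells expressing CCR4, in serum-free DMEM, treated with compound dilutions in HBSS/20 mM HEPES pH 7.4 without CCL22 agonist; luciferase luminescence read on day 4; basal signal depression plotted as concentration-response curves.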
A general note: A reporter such as luciferase makes a cellular process visible.

The term IC50 denotes the concentration needed to halve the response being measured. Take `CCC(C)n1ncn(-c2ccc(N3CCN(c4ccc(OC[C@H]5CO[C@](Cn6cncn6)(c6ccc(Cl)cc6Cl)O5)cc4)CC3)cc2)c1=O` (stereo partly specified) [Oriconazole]: the IC50 is 0.2 µM.
